SMILES strings stand for the structures.

From BindingDB's records for doi:10.1021/jm990396t (Glaxo Wellcome Research and Development, 2000) come the findings set out here.

The target in this assay is Kynurenine 3-monooxygenase (Rattus norvegicus, UniProt O88867). In words: Inhibition of Kynurenine-3-hydroxylase enzyme isolated from the rat liver. In a few lines: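 Enzyme source: P2 mitochondrial pellet from rat liver, resuspended in 0.32 M sucrose. Activity measured as ³HOH release from 3-[³H]-L-kynurenine at its K_m concentration, 37 °C, under conditions linear with time and enzyme protein. Five inhibitor concentrations tested. IC50 taken as the mean of at least 2 experiments run in duplicate, with variation <20%.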
Sequence of Kynurenine 3-monooxygenase (O88867 whole entry): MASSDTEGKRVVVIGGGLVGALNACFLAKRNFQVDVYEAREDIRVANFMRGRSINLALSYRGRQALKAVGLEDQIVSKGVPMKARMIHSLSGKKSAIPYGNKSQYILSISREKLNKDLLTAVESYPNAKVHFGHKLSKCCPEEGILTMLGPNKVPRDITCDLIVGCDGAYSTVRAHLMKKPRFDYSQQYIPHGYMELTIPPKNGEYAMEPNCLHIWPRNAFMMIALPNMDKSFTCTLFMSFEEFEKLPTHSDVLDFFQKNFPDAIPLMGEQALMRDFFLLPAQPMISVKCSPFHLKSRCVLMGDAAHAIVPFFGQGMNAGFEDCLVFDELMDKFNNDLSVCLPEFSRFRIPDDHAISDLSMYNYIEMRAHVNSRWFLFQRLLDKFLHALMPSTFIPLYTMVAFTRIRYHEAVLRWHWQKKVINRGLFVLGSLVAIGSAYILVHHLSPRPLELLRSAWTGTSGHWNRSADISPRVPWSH
A word on the IC50: it is the midpoint of a concentration-inhibition curve. For the compound `COC(=O)C(=O)CC(=O)c1ccc(Cl)c(Cl)c1` [4-(3,4-Dichloro-phenyl)-2-hydroxy-4-oxo-but-2-enoic acid methyl ester], the half-inhibitory concentration (IC50) was determined as 1900 nM.
Then `COC(=O)C(=O)CC(=O)c1cccc(Cl)c1` [4-(3-Chloro-phenyl)-2-hydroxy-4-oxo-but-2-enoic acid methyl ester], with 1900 nM; and `COC(=O)C(=O)CC(=O)c1ccc(Br)cc1` [4-(4-Bromo-phenyl)-2-hydroxy-4-oxo-but-2-enoic acid methyl ester], with 1900 nM.
Compound `O=C(O)C(=O)CC(=O)c1cccc(Br)c1` [(Z)-4-(3-Bromo-phenyl)-2-hydroxy-4-oxo-but-2-enoic acid] yielded a half-maximal inhibitory concentration (IC50) of 1700 nM.
